# An excerpt weighted towards active compounds, which were near 5.5% of everything screened.
# Cl transport mod = modulates chloride dependent transport by human KCC2 | KCC2 cells, thallium flux FluoZin-2 fluorescence | B-score of Tl+ flux slope (higher = more flux/activation; lower = inhibition) at 10 µM | actives 2.2% (n = 190,000) | AID 1456;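 active = thallium flux slope and its plate-corrected score both differing from the plate sample mean at a set confidence after two filtering rounds, in either direction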;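 also: slope of fluorescence scaled to starting intensity during 10 to 20 s after thallium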
# WT yeast gro inh = growth inhibition of WT yeast, mitochondrial fusion screen | mitochondrial fusion phenotypic screen, WT strain | actives 2.1% (n = 190,000) | inhibition, % at 10 µM; in the data active = inhibition above about 58%; tested in S. cerevisiae
# BB579 growth dn = yeast BB579 growth reduction in restrictive medium. actives 0.51% (n = 140,000). S. cerevisiae BB579 growth, OD615, 48 h. inhibition, % at 10 µM;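 active = inhibition above a set limit, 3 SD over the mean compound inhibition, cut at about 44% in these data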
#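 Test system: S. cerevisiae DeaD strain BB579 yeast; Medium: restrictive CSMM-D medium; Compound: one dose, 10 µM compound with 0.25% DMSO; Incubation: 4 h cell preincubation, 48 h compound exposure, 30 °C humidified; Signal: OD at 615 nm; Benchmarks: amphotericin B at 10 µg/mL as positive control.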
# Yeast life ext = extends the lifespan of yeast. S. cerevisiae growth with nicotinamide, OD615; deaD strain in restrictive glucose medium. inhibition of the nicotinamide effect, % at 10 µM. actives 0.68% (n = 130,000);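 active = inhibition above a set limit, placed 3 SD over the median of all compounds, cut at about 26% in these data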;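 also: 0% = nicotinamide-treated wells and 100% = cells grown without nicotinamide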
#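 Buffer or medium: CSMM-D glucose medium, restrictive; test system: modified budding yeast, DeaD strain; compound: single dose 10 µM compound, 0.25% DMSO; schedule: culture preincubation 4 h, compound exposure 48 h, both 30 °C; detection: optical density (absorbance) at 615 nm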
# RAM network inh = yeast RAM network inhibition. S. cerevisiae dse1pr::URA3 reporter, 5-FOA growth OD615, 2 d; analog-sensitive cbk1-as2 kinase mutant strain. inhibition, % at 50 µM. actives 1.8% (n = 190,000);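 active = inhibition above a set limit, 3 SD over mean compound inhibition, cut at about 8.4% in these data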;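 also: 0% = DMSO-only wells with no growth and 100% = 10 µM 1-NA-PP1 full growth; inhibition rescues growth on 5-FOA so higher OD means more RAM inhibition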
# Active calls of the source: *; i = inactive; / = not tested or not shown.
SMILES,Cl transport mod,WT yeast gro inh,BB579 growth dn,Yeast life ext,RAM network inh
Cc1ccc(S(=O)(=O)C(C)C(=O)c2ccc3c(c2)OCCO3)cc1 (configuration not stated),-0.57,-11,-68,-3,1
Cc1ccc(C2=NOC3(CC(=O)N(c4ccc(C)cc4)C3=O)C2)cc1 (configuration not stated),-0.61,/,/,/,/
CCC(=O)Nc1nc(-c2ccc3c(c2)OCCO3)cs1,/,7,23,-12,0
CCCCc1ccc(NC(=S)NCc2cccc(OC)c2)cc1,-1.4,66*,/,/,2
O=C(COC(=O)c1cccc(Cl)c1)Nc1cc(Cl)ccc1Oc1ccccc1,-2.2,19,-50,13,10*
O=C(Nc1cccc(S(=O)(=O)Nc2ccccc2F)c1)c1ccc2ccccc2n1,-0.056,87*,/,/,5
CCOC(=O)N=Nc1c(O)n(C)c2ccccc12,-0.81,-13,-12,-2,1
CN(C)S(=O)(=O)c1cccc(NC(=S)Nc2ccc(Cl)cc2Cl)c1,5.5*,7,-20,-16,0
Cc1ccc(C)c(SCC(=O)NC(=O)NCc2ccccc2)c1,0.022,-8,-59,1,11*
NC(=S)N/N=C\c1c(OCc2ccccc2Cl)ccc2ccccc12,-0.019,61*,/,/,4
Cc1ccc(Sc2ccc(NC(=O)CCl)cc2)c(C)c1,1.1,64*,16,-7,-1
Oc1[nH]c2ccccc2c1N=NC(=S)NCCc1ccccc1,20*,55,-24,-6,4
COc1cnc(-c2ccccn2)nc1Oc1ccccc1Cl,0.089,61*,-33,58,0
COc1ccc(C2c3ccc(O)cc3Oc3ncn(Cc4ccco4)c(=N)c32)cc1 (configuration not stated),-1.5,/,/,/,/
O=C(NC(=S)Nc1ccc(Cc2ccncc2)cc1)c1ccc(F)cc1,-0.27,2,/,/,1
O=C(NCCN1CCOCC1)c1ccc(=O)oc1,-0.2,62*,2,-10,1
CC(=O)c1c(C)nc(-c2ccc(Cl)cc2)nc1N,1.6,13,/,/,0
Fc1ccc(C2c3cccn3CCN2C(=S)Nc2cccc(Br)c2)cc1 (configuration not stated),0.21,86*,/,/,3
CN(C)CCNC(=O)COc1ccc(Cl)cc1Cl,0.51,-21,-24,3,2
NNC(=S)NCc1cccnc1,0.024,-4,-13,7,0
Cc1cccc2nc(-c3ccccc3)nc(N3CCC(O)(c4ccc(Cl)cc4)CC3)c12,0.69,68*,-31,8,-1
CCOC(=O)c1ccc(NC(=O)CCSCCc2ccccn2)cc1,-0.27,-8,/,/,0
O=C(N/N=C/c1cc(Cl)cc(Cl)c1O)c1ccncc1,i,/,/,/,/
O=C(COC(=O)C12CC3CC(CC(O)(C3)C1)C2)Nc1ccccc1OC(F)F,0.0074,58*,-40,-11,-1
COc1cccc(/C=C2\SC(N)=NC2=O)c1OS(=O)(=O)c1ccccc1,/,3,/,/,7
SMILES,Cl transport mod,WT yeast gro inh,BB579 growth dn,Yeast life ext,RAM network inh
COCCCNC(CC(=O)Nc1ccccc1C(=O)OC)C(=O)O (configuration not stated),0.5,/,/,/,/
COc1ccc(N2CC(NC(=O)NCCC(C)C)CC2=O)cc1 (configuration not stated),-0.036,-7,-9,-2,1
CCOC(=O)c1c(C)[nH]c(C(=O)OCC(=O)c2c(N)n(C)c(=O)n(C)c2=O)c1C,0.23,2,/,/,0
CCc1ccc(NC(=S)Nc2ccc3[nH]c(=O)[nH]c3c2)cc1,0.79,/,/,/,/
COc1ccc(-c2cnnn2-c2ccc(NC(=O)c3ccc(S(=O)(=O)N4CCCCC4)cc3)cc2)cc1,0.39,8,-37,-5,9.8*
CCCN(CCC)S(=O)(=O)c1ccc(C(=O)Nc2nnc(CSC)o2)cc1,/,-6,-14,-5,1
CCOC(=O)N1CCC(NC(=O)Cn2ncc3c4ccccc4n(C)c3c2=O)CC1,-2.6*,-13,-11,-5,1
COc1ccccc1-c1c(C)nn2c(N3CCN(Cc4ccccc4)CC3)cc(C)nc12,-0.77,85*,-3,-6,1
O=C(CCSCCc1ccccn1)Nc1c(F)c(F)c(F)c(F)c1F,-0.18,-5,-27,27*,2

# Compound activity: PubChem BioAssay, several laboratories
